# Activity calls are given as the source filed them. The rule behind the calls is not given here.
# What was measured:
# K562 [1] = experiment: Cytotoxicity against human K562 cells after 48 hrs by MTT assay; format: functional, cell-based; conditions: K562, 48 h
# Procedure, shortened: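 K562 cells grown in DMEM with 10% FBS plus penicillin and streptomycin, humidified air, 37 °C, 5% CO2. Cells seeded in 96-well plates and exposed to compounds at varying concentrations for 48 h. Viability read by MTT. IC50 derived from inhibition rates at each concentration. Values are means of three experiments.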
# [2] = target: Tyrosine-protein kinase ABL2 (Homo sapiens) (UniProt P42684); experiment: Inhibition of Abl2 at 20 uM after 1 hr by luminescence assay
# Sequence of Tyrosine-protein kinase ABL2 (Homo sapiens) (P42684 whole entry): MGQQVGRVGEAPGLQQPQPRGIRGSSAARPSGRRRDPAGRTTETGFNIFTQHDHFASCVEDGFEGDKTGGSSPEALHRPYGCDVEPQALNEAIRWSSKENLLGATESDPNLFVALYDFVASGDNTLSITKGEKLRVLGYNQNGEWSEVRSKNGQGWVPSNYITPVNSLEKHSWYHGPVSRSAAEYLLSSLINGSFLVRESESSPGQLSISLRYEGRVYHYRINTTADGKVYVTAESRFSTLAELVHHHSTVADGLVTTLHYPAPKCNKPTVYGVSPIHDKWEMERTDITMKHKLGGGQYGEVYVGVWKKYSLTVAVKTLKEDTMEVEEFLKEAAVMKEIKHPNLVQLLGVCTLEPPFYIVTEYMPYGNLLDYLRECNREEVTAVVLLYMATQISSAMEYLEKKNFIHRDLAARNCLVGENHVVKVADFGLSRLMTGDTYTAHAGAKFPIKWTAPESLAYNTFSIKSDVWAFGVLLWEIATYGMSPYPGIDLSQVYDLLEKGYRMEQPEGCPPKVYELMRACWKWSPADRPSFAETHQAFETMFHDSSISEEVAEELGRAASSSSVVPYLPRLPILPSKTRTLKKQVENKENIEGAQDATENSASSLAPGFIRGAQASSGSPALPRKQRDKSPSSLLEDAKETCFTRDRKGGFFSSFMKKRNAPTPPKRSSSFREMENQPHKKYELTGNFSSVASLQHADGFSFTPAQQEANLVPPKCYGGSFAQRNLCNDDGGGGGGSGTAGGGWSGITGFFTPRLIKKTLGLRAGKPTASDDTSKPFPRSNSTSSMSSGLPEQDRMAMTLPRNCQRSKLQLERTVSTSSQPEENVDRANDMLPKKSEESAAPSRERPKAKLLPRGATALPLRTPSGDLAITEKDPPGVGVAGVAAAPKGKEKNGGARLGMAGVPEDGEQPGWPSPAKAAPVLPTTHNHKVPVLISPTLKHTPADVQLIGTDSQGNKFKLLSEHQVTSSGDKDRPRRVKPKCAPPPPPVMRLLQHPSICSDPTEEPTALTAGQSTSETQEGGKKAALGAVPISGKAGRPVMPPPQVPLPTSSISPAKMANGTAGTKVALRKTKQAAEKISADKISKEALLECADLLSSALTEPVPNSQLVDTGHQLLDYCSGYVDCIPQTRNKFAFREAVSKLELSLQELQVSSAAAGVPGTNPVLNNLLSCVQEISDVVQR
# Procedure, shortened: (§1)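 Kinase incubated with substrate, test compound and ATP in a final buffer of 25 mM HEPES. Controls were staurosporine for Abl and PI103 for PI3K.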
# K562 [3] = experiment: Induction of apoptosis in human K562 cells at 5 uM after 24 hrs by annexin V-FITC/propidium iodide staining by flow cytometry; format: functional, cell-based
# Procedure, shortened: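 K562 cells were treated for 24 h, then untreated and treated cells were collected by centrifugation and washed twice with ice-cold PBS. Phosphatidylserine surface exposure was measured by Annexin V-FITC binding, with PI staining for membrane integrity. Read-out was flow cytometry.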
# [4] = target: Phosphatidylinositol 4,5-bisphosphate 3-kinase catalytic subunit alpha isoform (Homo sapiens) (UniProt P42336); experiment: Inhibition of PI3Kalpha at 20 uM after 1 hr by luminescence assay; procedure, shortened: as §1
# Sequence of Phosphatidylinositol 4,5-bisphosphate 3-kinase catalytic subunit alpha isoform (Homo sapiens) (P42336 whole entry, canonical isoform): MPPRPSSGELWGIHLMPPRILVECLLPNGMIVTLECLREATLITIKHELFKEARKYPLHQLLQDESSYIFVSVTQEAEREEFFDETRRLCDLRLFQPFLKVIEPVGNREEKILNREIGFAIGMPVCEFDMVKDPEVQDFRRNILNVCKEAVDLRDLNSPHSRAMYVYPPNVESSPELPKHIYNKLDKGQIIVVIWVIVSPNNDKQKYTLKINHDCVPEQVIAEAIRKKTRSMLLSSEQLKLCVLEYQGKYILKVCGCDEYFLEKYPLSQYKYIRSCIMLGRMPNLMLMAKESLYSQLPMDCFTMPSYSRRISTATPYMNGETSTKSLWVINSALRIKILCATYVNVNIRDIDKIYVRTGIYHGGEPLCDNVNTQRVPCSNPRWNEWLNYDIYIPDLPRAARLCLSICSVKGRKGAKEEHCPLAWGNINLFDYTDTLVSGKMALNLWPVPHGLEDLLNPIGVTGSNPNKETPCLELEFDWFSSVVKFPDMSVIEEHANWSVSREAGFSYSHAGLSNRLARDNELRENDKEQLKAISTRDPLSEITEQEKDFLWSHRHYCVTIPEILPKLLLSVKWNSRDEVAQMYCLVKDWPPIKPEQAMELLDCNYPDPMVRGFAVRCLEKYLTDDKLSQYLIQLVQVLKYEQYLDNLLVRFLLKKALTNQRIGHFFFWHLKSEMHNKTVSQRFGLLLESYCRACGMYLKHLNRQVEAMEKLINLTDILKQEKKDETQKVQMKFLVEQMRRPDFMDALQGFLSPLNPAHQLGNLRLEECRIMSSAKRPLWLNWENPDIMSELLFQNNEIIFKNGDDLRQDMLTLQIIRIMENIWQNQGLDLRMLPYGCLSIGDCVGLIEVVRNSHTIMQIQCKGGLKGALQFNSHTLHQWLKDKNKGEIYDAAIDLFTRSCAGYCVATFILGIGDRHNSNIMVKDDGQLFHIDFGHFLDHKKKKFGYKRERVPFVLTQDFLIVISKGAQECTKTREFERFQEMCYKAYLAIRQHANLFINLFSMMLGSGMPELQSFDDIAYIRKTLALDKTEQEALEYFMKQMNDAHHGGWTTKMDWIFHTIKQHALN
SMILES,IC50 (K562 [1]),inhibition [2],Activity (K562 [3]),inhibition [4]
O=C(CN[C@H]1CCN(S(=O)(=O)Cc2ccccc2)C1)N1CCN(Cc2cccc(Cl)c2)CC1,8.6 µM,,,
O=C(CN[C@H]1CCN(S(=O)(=O)Cc2ccccc2)C1)N1CCN(Cc2cccc(C(F)(F)F)c2)CC1,3.6 µM,4.49%,inactive,12.1%
O=C(CN[C@H]1CCN(S(=O)(=O)Cc2ccccc2)C1)N1CCN(Cc2ccc(Cl)cc2)CC1,9.2 µM,,,
Oc1cccc(-c2nc(N3CCOCC3)c3oc4ncccc4c3n2)c1,,,,98.1%
O=C(CN[C@H]1CCN(S(=O)(=O)Cc2ccccc2)C1)N1CCN(Cc2ccccc2)CC1,9.5 µM,,,
Cc1ccc(NC(=O)c2ccc(CN3CCN(C)CC3)cc2)cc1Nc1nccc(-c2cccnc2)n1 [IMATINIB],0.58 µM,,,
Cc1cc(C)c(CN2CCN(C(=O)CN[C@H]3CCN(S(=O)(=O)Cc4ccccc4)C3)CC2)c(C)c1,3.3 µM,1.39%,inactive,13.5%
COc1cccc(CN2CCN(C(=O)CN[C@H]3CCN(S(=O)(=O)Cc4ccccc4)C3)CC2)c1,60.8 µM,,,
O=C(CN[C@H]1CCN(S(=O)(=O)Cc2ccccc2)C1)N1CCN(Cc2ccc(Cl)cc2Cl)CC1,4.3 µM,4.92%,inactive,16.4%
Cc1cccc(CN2CCN(C(=O)CN[C@H]3CCN(S(=O)(=O)Cc4ccccc4)C3)CC2)c1,11.3 µM,,,
O=C(CN[C@H]1CCN(S(=O)(=O)Cc2ccccc2)C1)N1CCN(Cc2c(F)cccc2Cl)CC1,65.8 µM,,,
O=C(CN[C@H]1CCN(S(=O)(=O)Cc2ccccc2)C1)N1CCN(Cc2ccccc2F)CC1,12.6 µM,,,
COc1cc(CN2CCN(C(=O)CN[C@H]3CCN(S(=O)(=O)Cc4ccccc4)C3)CC2)cc(OC)c1OC,93 µM,,,
COc1cc(CN2CCN(C(=O)CN[C@H]3CCN(S(=O)(=O)Cc4ccccc4)C3)CC2)cc(OC)c1,33.8 µM,,,
COc1ccc(CN2CCN(C(=O)CN[C@H]3CCN(S(=O)(=O)Cc4ccccc4)C3)CC2)cc1,50.9 µM,,,
O=C(CN[C@H]1CCN(S(=O)(=O)Cc2ccccc2)C1)N1CCN(Cc2ccc(F)cc2)CC1,14.3 µM,,,
O=C(CN[C@H]1CCN(S(=O)(=O)Cc2ccccc2)C1)N1CCN(Cc2cccc(F)c2)CC1,13.2 µM,,,
O=C(CN[C@H]1CCN(S(=O)(=O)Cc2ccccc2)C1)N1CCN(Cc2c(Cl)cccc2Cl)CC1,28.4 µM,,,
Cc1ccccc1CN1CCN(C(=O)CN[C@H]2CCN(S(=O)(=O)Cc3ccccc3)C2)CC1,10.2 µM,,,
Cc1ccc(CN2CCN(C(=O)CN[C@H]3CCN(S(=O)(=O)Cc4ccccc4)C3)CC2)cc1,8.2 µM,,,
O=C(CN[C@H]1CCN(S(=O)(=O)Cc2ccccc2)C1)N1CCN(Cc2ccccc2Cl)CC1,9 µM,,,
CN[C@@H]1C[C@H]2O[C@@](C)([C@@H]1OC)n1c3ccccc3c3c4c(c5c6ccccc6n2c5c31)C(=O)NC4,,90.2%,,

# Reference: ChEMBL document CHEMBL1759999, “Exploration of (S)-3-aminopyrrolidine as a potentially interesting scaffold for discovery of novel Abl and PI3K dual inhibitors” (Eur J Med Chem, 2011)
